# Reference: ChEMBL document CHEMBL3098105, “7,7'-Diazaindirubin--a small molecule inhibitor of casein kinase 2 in vitro and in cells” (Bioorg Med Chem, 2014)
# The source made the active and inactive calls. The calls are words filed in the database; no cut-off is given here.
# Experiments:
# [1] = target: Glycogen synthase kinase-3 beta (Homo sapiens) (UniProt P49841); test: Inhibition of GSK3-beta (unknown origin) assessed as residual activity at 1 uM relative to control
# [2] = target: Cyclin-dependent kinase 2/cyclin E1 (Homo sapiens) (UniProt P24864+P24941); test: Inhibition of CDK2/CycE (unknown origin) assessed as residual activity at 1 uM relative to control; assay type: protein-complex assay
# [3] = target: Serine/threonine-protein kinase B-raf (Homo sapiens) (UniProt P15056); test: Inhibition of wild type B-RAF (unknown origin) assessed as residual activity at 1 uM relative to control
# [4] = Antiproliferative activity against human OVCAR5 cells after 3 days by sulforhodamine B assay; assay type: functional; details: OVCAR-5, 72 h
# Method in brief: (§1)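 Tested in the NCI 60 cell line panel. GI50 is the concentration giving 50% inhibition of cell growth, and values are the mean of two series of tests.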
# OVCAR-3 = test: Antiproliferative activity against human OVCAR3 cells after 3 days by sulforhodamine B assay; assay type: functional; details: OVCAR-3, 72 h; method in brief: as §1
# UACC-62 = test: Antiproliferative activity against human UACC62 cells after 3 days by sulforhodamine B assay; assay type: functional; details: UACC-62, 72 h
# M14 = test: Antiproliferative activity against human M14 cells after 3 days by sulforhodamine B assay; assay type: functional; details: M14, 72 h; method in brief: as §1
# SNB-19 = test: Antiproliferative activity against human SNB19 cells after 3 days by sulforhodamine B assay; assay type: functional; details: SNB-19, 72 h
# SF-295 = test: Antiproliferative activity against human SF295 cells after 3 days by sulforhodamine B assay; assay type: functional; details: SF-295, 72 h; method in brief: as §1
# MCF7 [5] = test: Cell cycle arrest in human MCF7 cells assessed as accumulation at sub-G1 phase at 0.5 uM after 24 hrs using propidium iodide staining by FACS analysis (reference value: 0.17%); assay type: functional
# [6] = target: High affinity nerve growth factor receptor (Homo sapiens) (UniProt P04629); test: Inhibition of human TrkA assessed as residual activity at 1 uM relative to control
# [7] = target: Mitogen-activated protein kinase kinase kinase 7 (Homo sapiens) (UniProt O43318); test: Inhibition of human TAK1 assessed as residual activity at 1 uM relative to control
# Mitogen-activated protein kinase kinase kinase 7 (Homo sapiens), sequence (O43318 whole entry): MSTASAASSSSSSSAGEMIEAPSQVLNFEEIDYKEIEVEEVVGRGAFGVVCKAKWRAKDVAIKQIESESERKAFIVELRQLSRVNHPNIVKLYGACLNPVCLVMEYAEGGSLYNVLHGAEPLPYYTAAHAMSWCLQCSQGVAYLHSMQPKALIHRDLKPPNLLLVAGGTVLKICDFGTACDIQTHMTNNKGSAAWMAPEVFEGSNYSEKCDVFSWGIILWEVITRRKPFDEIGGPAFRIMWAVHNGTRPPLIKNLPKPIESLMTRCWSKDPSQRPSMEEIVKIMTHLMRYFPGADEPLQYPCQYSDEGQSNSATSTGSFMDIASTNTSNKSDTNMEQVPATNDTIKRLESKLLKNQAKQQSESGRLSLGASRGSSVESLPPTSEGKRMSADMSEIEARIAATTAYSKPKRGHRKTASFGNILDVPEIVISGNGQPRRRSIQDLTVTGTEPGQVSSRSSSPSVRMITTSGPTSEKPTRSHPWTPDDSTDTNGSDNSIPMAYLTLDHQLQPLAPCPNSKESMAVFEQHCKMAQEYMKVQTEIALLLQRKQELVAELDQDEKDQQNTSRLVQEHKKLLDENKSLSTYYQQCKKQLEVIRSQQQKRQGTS
# [8] = target: Serine/threonine-protein kinase PLK2 (Homo sapiens) (UniProt Q9NYY3); test: Inhibition of human Snk assessed as residual activity at 1 uM relative to control
# [9] = target: Mitogen-activated protein kinase 12 (Homo sapiens) (UniProt P53778); test: Inhibition of human SAPK3 assessed as residual activity at 1 uM relative to control
# Mitogen-activated protein kinase 12 (Homo sapiens), sequence (P53778 whole entry): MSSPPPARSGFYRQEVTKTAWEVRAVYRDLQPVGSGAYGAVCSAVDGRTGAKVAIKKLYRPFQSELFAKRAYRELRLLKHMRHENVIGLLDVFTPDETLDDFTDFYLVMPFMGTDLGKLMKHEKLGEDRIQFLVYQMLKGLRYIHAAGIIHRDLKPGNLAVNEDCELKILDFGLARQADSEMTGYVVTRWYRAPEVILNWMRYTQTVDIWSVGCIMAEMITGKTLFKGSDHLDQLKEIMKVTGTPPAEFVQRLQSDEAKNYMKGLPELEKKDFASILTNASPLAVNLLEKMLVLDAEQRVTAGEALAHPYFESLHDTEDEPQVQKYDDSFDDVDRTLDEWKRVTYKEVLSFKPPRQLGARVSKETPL
# [10] = target: Mitogen-activated protein kinase 11 (Homo sapiens) (UniProt Q15759); test: Inhibition of human SAPK2beta assessed as residual activity at 1 uM relative to control
# HL-60 = test: Antiproliferative activity against human HL60 cells after 3 days by sulforhodamine B assay; assay type: functional; details: HL-60, 72 h; method in brief: as §1
# MCF7 [11] = test: Induction of late stage apoptosis in CK2-deficient human MCF7 cells at 0.25 to 4 uM after 24 hrs using propidium iodide/annexin V staining by FACS analysis; assay type: functional, cell-based
# Method in brief: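 MCF7 cells were then treated for 24 h, stained with FITC-annexin V in HEPES pH 7.4 binding buffer with 1.8 mM CaCl2 (15 min, dark, room temperature), then with PI (10 min), and analysed by FACS.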
# [12] = target: Protein kinase C delta type (Homo sapiens) (UniProt Q05655); test: Inhibition of human PKCdelta assessed as residual activity at 1 uM relative to control
# [13] = target: RAC-alpha serine/threonine-protein kinase (Homo sapiens) (UniProt P31749); test: Inhibition of human PKBalpha assessed as residual activity at 1 uM relative to control
# [14] = target: Serine/threonine-protein kinase PAK 6 (Homo sapiens) (UniProt Q9NQU5); test: Inhibition of human PAK6 assessed as residual activity at 1 uM relative to control
# [15] = target: Interleukin-1 receptor-associated kinase 4 (Homo sapiens) (UniProt Q9NWZ3); test: Inhibition of human IRAK4 assessed as residual activity at 1 uM relative to control
# Interleukin-1 receptor-associated kinase 4 (Homo sapiens), sequence (Q9NWZ3 whole entry): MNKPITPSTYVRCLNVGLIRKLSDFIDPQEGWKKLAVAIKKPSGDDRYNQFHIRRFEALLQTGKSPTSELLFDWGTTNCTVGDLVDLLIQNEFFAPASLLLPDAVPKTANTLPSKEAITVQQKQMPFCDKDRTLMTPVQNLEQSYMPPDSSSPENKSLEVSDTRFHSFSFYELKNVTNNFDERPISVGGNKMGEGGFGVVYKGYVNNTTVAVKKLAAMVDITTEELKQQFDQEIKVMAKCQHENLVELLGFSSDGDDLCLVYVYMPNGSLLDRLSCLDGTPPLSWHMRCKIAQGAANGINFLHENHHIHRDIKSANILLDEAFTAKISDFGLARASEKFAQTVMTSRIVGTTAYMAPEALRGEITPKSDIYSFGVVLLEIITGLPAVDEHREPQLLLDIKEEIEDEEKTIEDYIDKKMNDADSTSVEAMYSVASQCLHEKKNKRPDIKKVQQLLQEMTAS
# [16] = target: Receptor-type tyrosine-protein kinase FLT3 (Homo sapiens) (UniProt P36888); test: Inhibition of human Flt3 assessed as residual activity at 1 uM relative to control
# Receptor-type tyrosine-protein kinase FLT3 (Homo sapiens), sequence (P36888 whole entry): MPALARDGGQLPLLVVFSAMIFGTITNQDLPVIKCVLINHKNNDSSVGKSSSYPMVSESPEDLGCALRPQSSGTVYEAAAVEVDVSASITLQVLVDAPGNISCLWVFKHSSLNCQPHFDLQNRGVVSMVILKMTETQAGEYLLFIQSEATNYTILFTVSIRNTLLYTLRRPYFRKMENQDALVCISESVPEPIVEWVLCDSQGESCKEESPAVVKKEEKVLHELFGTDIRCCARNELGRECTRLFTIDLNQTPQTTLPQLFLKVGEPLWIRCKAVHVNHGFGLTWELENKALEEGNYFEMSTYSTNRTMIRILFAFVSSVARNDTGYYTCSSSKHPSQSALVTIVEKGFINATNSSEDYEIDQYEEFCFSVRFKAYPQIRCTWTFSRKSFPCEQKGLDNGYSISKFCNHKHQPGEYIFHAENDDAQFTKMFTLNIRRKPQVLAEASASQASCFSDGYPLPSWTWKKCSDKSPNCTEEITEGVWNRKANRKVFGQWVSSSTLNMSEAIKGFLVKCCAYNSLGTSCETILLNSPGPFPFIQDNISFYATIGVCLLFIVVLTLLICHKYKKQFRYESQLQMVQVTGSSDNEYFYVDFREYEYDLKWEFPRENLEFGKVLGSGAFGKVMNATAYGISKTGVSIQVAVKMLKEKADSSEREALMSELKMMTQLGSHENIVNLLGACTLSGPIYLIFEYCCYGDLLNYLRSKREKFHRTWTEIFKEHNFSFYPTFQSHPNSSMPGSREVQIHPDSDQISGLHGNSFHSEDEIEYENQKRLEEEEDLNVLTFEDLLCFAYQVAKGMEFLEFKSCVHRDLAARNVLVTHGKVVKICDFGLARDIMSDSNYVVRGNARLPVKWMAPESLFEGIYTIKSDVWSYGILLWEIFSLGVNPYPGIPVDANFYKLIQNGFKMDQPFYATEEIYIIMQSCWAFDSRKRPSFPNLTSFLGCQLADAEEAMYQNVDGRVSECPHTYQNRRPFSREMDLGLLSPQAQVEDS
# [17] = target: Tyrosine-protein kinase Fes/Fps (Homo sapiens) (UniProt P07332); test: Inhibition of human Fes assessed as residual activity at 1 uM relative to control
# [18] = target: Receptor tyrosine-protein kinase erbB-4 (Homo sapiens) (UniProt Q15303); test: Inhibition of human ErbB4 assessed as residual activity at 1 uM relative to control
# Receptor tyrosine-protein kinase erbB-4 (Homo sapiens), sequence (Q15303 whole entry): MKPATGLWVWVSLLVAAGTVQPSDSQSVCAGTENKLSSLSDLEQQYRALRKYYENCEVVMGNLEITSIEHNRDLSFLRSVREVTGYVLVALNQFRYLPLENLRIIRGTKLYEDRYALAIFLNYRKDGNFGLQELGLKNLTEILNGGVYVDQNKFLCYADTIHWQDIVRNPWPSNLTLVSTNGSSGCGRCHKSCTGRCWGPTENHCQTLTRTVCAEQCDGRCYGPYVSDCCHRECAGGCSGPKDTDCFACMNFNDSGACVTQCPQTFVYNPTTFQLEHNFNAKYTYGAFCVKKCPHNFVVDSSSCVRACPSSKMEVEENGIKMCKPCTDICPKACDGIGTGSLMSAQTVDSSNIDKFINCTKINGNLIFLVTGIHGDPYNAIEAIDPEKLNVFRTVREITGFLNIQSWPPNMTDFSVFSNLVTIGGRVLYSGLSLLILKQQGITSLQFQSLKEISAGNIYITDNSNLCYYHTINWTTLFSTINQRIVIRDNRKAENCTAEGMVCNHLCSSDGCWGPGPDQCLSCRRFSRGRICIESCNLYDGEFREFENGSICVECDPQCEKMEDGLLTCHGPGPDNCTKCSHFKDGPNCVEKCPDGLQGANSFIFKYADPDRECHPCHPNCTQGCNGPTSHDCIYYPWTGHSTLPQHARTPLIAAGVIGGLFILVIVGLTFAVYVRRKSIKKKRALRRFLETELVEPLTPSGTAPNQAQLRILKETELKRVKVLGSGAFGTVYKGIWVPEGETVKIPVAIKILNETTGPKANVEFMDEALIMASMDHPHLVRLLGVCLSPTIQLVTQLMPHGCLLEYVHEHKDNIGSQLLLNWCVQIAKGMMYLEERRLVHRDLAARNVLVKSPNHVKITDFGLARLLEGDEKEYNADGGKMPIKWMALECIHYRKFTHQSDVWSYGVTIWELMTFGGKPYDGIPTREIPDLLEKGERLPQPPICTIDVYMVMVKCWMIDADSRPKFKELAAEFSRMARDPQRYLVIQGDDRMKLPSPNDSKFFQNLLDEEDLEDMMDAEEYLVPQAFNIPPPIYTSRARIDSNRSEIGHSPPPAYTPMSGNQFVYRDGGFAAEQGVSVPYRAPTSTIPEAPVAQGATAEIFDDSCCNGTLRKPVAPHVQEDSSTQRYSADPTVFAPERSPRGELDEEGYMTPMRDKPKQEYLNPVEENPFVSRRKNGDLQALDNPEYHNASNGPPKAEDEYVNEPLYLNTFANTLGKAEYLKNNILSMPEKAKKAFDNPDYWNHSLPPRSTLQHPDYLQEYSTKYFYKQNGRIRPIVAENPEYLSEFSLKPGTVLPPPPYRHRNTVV
# [19] = target: Ephrin type-A receptor 5 (Homo sapiens) (UniProt P54756); test: Inhibition of human EphA5 assessed as residual activity at 1 uM relative to control
# [20] = target: Serine/threonine-protein kinase DCLK2 (Homo sapiens) (UniProt Q8N568); test: Inhibition of human DCAMKL2 assessed as residual activity at 1 uM relative to control
# [21] = target: T1, Serine/threonine-protein kinase Chk1 (Homo sapiens) (UniProt O14757); test: Inhibition of human CHK1 assessed as residual activity at 1 uM relative to control
# T1 sequence (whole entry): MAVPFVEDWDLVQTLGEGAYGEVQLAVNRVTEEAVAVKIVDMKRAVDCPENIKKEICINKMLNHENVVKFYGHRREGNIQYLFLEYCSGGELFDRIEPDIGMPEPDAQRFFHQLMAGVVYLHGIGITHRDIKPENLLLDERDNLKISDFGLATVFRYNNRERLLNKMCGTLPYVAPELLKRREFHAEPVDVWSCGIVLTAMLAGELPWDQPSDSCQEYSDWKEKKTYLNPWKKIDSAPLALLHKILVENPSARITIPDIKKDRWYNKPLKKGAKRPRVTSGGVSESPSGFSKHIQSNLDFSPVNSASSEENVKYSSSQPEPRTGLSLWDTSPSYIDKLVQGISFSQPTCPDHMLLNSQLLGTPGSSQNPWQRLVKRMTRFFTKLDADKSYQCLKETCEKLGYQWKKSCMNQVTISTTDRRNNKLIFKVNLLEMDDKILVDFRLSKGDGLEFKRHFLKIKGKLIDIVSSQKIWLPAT
# [22] = target: Calcium/calmodulin-dependent protein kinase type II subunit beta (Homo sapiens) (UniProt Q13554); test: Inhibition of human CaMK2beta assessed as residual activity at 1 uM relative to control
# Calcium/calmodulin-dependent protein kinase type II subunit beta (Homo sapiens), sequence (Q13554 whole entry): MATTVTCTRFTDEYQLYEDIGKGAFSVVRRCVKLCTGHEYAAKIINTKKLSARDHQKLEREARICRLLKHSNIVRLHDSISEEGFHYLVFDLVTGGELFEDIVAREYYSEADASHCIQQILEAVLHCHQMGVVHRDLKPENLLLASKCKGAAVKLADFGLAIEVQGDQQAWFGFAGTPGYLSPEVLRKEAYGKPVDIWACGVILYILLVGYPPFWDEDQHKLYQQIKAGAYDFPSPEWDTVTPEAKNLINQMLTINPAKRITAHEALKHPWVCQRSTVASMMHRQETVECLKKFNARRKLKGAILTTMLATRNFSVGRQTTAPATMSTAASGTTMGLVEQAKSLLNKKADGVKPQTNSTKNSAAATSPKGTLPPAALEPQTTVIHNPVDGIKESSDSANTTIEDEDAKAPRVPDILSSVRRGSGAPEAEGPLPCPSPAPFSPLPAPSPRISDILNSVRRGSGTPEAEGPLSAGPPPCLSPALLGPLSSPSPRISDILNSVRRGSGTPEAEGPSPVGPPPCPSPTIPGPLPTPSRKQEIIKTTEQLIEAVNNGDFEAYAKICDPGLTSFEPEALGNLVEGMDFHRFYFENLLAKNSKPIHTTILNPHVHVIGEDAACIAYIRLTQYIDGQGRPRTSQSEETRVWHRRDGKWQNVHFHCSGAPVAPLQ
# [23] = target: Tyrosine-protein kinase receptor UFO (Homo sapiens) (UniProt P30530); test: Inhibition of human Axl assessed as residual activity at 1 uM relative to control
# [24] = target: Tyrosine-protein kinase JAK2 (Homo sapiens) (UniProt O60674); test: Inhibition of JAK2 (unknown origin) assessed as residual activity at 10 uM relative to control
# [25] = target: Cyclin-dependent kinase 4/cyclin D1 (Homo sapiens) (UniProt P11802+P24385); test: Inhibition of CDK4/CycD1 (unknown origin) assessed as residual activity at 10 uM relative to control; assay type: protein-complex assay
# Glycogen synthase kinase-3 beta (Homo sapiens), sequence (P49841 whole entry, looked up): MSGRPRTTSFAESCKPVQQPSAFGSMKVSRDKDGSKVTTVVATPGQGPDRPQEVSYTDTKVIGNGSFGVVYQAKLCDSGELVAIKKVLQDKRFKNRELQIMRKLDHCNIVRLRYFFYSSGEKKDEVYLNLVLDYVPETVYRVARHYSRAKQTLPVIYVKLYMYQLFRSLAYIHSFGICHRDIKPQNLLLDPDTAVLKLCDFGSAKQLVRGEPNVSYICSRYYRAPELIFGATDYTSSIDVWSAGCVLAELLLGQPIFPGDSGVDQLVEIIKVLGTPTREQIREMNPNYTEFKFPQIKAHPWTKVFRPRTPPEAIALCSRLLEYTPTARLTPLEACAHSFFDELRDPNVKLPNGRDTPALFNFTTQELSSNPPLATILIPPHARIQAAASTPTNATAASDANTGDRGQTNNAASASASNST
compound,measurement,setting,value
O=C1Nc2ncccc2/C1=C1/Nc2ncccc2C1=O,Activity,[1],92%
same,Activity,[2],90%
same,Activity,[3],80%
same,GI50,[4],2470 nM
same,GI50,OVCAR-3,289 nM
same,GI50,UACC-62,432 nM
same,GI50,M14,391 nM
same,GI50,SNB-19,517 nM
same,GI50,SF-295,257 nM
same,Activity,MCF7 [5],0.37%
same,Activity,[6],127%
same,Activity,[7],95%
same,Activity,[8],83%
same,Activity,[9],101%
same,Activity,[10],147%
same,GI50,HL-60,1850 nM
same,Activity,MCF7 [11],inactive
same,Activity,[12],126%
same,Activity,[13],94%
same,Activity,[14],51%
same,Activity,[15],93%
same,Activity,[16],69%
same,Activity,[17],107%
same,Activity,[18],121%
same,Activity,[19],125%
same,Activity,[20],100%
same,Activity,[21],107%
same,Activity,[22],99%
same,Activity,[23],92%
same,Activity,[24],92%
same,Activity,[25],88%
